Bioassay records deposited in PubChem BioAssay by The Scripps Research Institute Molecular Screening Center.
An excerpt weighted towards active compounds, which were near 1.8% of everything screened.
STAT1 blocker: STAT1 signaling inhibitors, primary screen, cell-based, HTS, luciferase reporter. NIH 3T3 STAT1-luciferase reporter, IFN-gamma, luminescence. inhibition, % at 5.5 µM. 200,000 tested, 0.35% active. AID 920, 2007;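 active means inhibition above a set limit, the mean inhibition across all tested compounds plus 3 SD, cut at about 34% in these data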;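 further: 0% = IFN-gamma with DMSO and 100% = IFN-gamma with 300 µM nifuroxazide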
STAT3 inh-1: IL-6 driven STAT3 reporter inhibitors, primary screen, U3A cells, luciferase, luminescence, MLSCN library | IL-6 STAT3-luciferase reporter; host cell line lacks STAT1 | inhibition, % at 5.5 µM | 190,000 tested, 0.89% active;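 active means inhibition above the mean inhibition across all screened compounds plus 3 SD, cut at about 44% in these data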;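 further: 0% = DMSO only wells and 100% = 100 µM nifuroxazide control wells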
STAT3 act: IL-6 driven STAT3 reporter potentiators, primary screen, U3A cells, luciferase, luminescence, MLSCN library; IL-6 STAT3-luciferase reporter; 100% = signal with IL-6 EC80 alone; activation (% of control), % at 5.6 µM; 190,000 tested, 0.91% active; AID 871, 2007;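 active means activation above the screen-wide mean of compound activation plus 3 SD, cut at about 130% in these data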;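 further: 0% = background luminescence of wells with medium and substrate only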
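Test system: STAT3-luciferase reporter U3A cells; Detection: reporter luminescence signal; Times: 1 h compound pre-exposure, 6 h IL-6 stimulation, 37 °C; Benchmarks: IL-6-only high control; Also added: IL-6 stimulus at 33 ng/mL final.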
PERK inh: block of dimerizer-induced PERK translation repression, primary screen, PERK inhibitor project, CHO PERK-DD cells, SEAP luminescence, HTS; CHO PERK-DD fusion, SEAP luminescence translation reporter; inhibition, % at 5.6 µM; 220,000 tested, 0.17% active;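 active means inhibition above the mean inhibition of all tested compounds plus 3 SD, set separately per screening campaign, cut at about 2.9% in these data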;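 further: PERK kinase domain activated by AP20187 dimerizer at 100 nM; 0% = DMSO with dimerizer and 100% = rapamycin at 8.4 µM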
Target sequence (Q9NZJ5 whole entry, looked up, the tested form may be a part): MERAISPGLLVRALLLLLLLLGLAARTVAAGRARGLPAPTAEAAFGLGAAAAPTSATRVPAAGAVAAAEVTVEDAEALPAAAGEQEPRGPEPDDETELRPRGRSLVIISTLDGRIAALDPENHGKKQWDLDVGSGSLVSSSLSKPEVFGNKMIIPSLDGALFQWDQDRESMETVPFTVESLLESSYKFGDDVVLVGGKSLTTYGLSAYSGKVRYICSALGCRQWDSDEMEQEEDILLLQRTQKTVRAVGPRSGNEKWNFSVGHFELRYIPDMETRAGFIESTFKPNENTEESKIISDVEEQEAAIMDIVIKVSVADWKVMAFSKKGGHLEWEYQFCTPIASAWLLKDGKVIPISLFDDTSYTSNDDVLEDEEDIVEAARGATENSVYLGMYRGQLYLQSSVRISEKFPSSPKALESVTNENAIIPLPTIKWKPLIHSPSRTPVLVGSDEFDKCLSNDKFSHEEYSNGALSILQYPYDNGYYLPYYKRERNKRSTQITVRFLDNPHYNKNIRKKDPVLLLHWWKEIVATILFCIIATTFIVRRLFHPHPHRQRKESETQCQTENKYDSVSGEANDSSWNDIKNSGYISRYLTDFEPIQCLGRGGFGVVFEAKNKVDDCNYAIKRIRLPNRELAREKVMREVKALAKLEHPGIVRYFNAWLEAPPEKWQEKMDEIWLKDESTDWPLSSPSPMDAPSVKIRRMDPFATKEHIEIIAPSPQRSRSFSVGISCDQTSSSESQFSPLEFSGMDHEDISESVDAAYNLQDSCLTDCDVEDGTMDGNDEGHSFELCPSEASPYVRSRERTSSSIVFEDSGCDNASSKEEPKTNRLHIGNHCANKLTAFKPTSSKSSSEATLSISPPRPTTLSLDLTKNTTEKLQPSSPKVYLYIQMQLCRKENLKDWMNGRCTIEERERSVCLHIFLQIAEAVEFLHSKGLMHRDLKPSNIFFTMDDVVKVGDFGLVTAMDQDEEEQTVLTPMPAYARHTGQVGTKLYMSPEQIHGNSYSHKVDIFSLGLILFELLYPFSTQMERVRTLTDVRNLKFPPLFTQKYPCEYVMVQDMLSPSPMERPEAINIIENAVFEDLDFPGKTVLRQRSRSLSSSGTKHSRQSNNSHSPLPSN
STAT3 inh-2: STAT3 reporter inhibitors, retest of hits, confirmation, U3A cells, luciferase, luminescence | inhibition, % at 5.7 µM | IL-6 STAT3 luciferase reporter; cell line lacks STAT1 | 1,200 tested, 45% active | shares compounds with STAT3 inh-1;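 active means inhibition above the hit cutoff computed for the primary STAT3 screen, cut at about 44% in these data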;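 further: 0% = IL-6 plus DMSO and 100% = IL-6 plus nifuroxazide control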
NFkB inh STAT3ct: NF-kB reporter inhibitors in human cells, confirmation, counter-screen for STAT3 inhibitor project, cell-based, HEK293T, luciferase, TNF-alpha stimulus; shares compounds with STAT3 inh-1; TNF-alpha induced; inhibition, % at 5.7 µM; 1,200 tested, 36% active; AID 1308, 2008;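 active means inhibition above the mean of solvent-only control wells plus 3 SD, cutoff set per campaign, cut at about 13% in these data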;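 further: 0% = TNF-alpha with DMSO and 100% = TNF-alpha with MG high control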
STAT1 inh 2: STAT1 reporter inhibitors, IFN-gamma induced, confirmation, counter-screen for STAT3 inhibitor project, cell-based, NIH 3T3, luciferase luminescence. inhibition, % at 5.7 µM. 1,200 tested, 27% active. AID 1317, 2008. shares compounds with STAT3 inh-1. NIH 3T3 STAT1-luciferase reporter;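 active means inhibition above the mean plus 3 SD of solvent-only control wells, limit set per screening run, cut at about 16% in these data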;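 further: 0% = DMSO with IFN-gamma and 100% = nifuroxazide control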
* = called active by the depositor; . = not tested or not shown.

SMILES	STAT1 blocker	STAT3 inh-1	STAT3 act	PERK inh	STAT3 inh-2	NFkB inh STAT3ct	STAT1 inh 2
CN1/C(=C\C(=O)c2cccs2)Sc2ccccc21	-75	-30	130	-1	.	.	.
CCC(=O)Oc1ccc(-c2nc(-c3cccnc3)no2)cc1	-20	46*	62	1	25	-16	-39
O=[N+]([O-])c1cccc(/C=C/c2nc3ccc([N+](=O)[O-])cc3[nH]2)c1	-9	26	84	0	.	.	.
Cc1ccc(-n2ncc3c(=O)n(-c4ccc(C)c(C)c4)c(C)nc32)cc1	-4	16	92	0	.	.	.
Cc1ccc(N(C(=O)CCl)C(C(=O)NC2CCCCC2)c2cccnc2)cc1C (stereo not given)	30	70*	41	-1	102*	40*	40*
Cc1ccc(NC(=O)c2cc3ccccc3o2)cc1S(=O)(=O)N(C)C	-47	8	93	0	.	.	.
COc1ccc(C2C3=C(CC(C)(C)CC3=O)OC(N)=C2[N+](=O)[O-])cc1 (stereo not given)	-5	-6	103	1	.	.	.
CCn1c2c(c(=N)c3c1CCC3)CCCC2	.	.	.	1	.	.	.
Cc1ccc(S(=O)(=O)N(C)CCCC(=O)Nc2ccncc2)cc1	20	50*	63	1	38	3	13
Cc1ccc2cc(CCl)c(Cl)nc2c1	.	.	.	0	.	.	.
Fc1ccc(NC(=S)NC23CN4CN(CN(C4)C2)C3)cc1	-7	0	103	1	.	.	.
CC(C)(C)C(=O)Nc1cccc(OC(F)(F)C(F)Cl)c1 (stereo not given)	-6	5	100	1	.	.	.
COc1ccc(C)cc1NC(=O)C1CCN(C(=O)Cc2ccccc2)CC1	-5	15	92	0	.	.	.
COc1ccc(C(=O)NCCC2=CCCCC2)cc1	-43	52*	58	0	23	-1	-74
CC1=NN(c2ccccc2)C(=O)/C1=C\c1cn(CCC#N)nc1-c1ccc(Cl)cc1	-1	-6	109	0	.	.	.
Cc1cccc(NC(=O)c2ccc(CN3CCN(Cc4ccccc4)CC3)cc2)c1	6	63*	48	-1	62*	14*	-7
Cc1csc(SCC(=O)c2c(N)n(CC(C)C)c(=O)n(C)c2=O)n1	16	49*	62	-1	49*	-2	20*
CC1C(=O)CCN(C(C)(C)C)C1C (stereo not given)	-3	4	100	1	.	.	.
O=C1N(CN2CCN(c3cccc(Cl)c3)CC2)c2ccccc2C12OCCCO2	18	20	88	1	.	.	.
COc1ccccc1OCC(=O)c1[nH]c(C)c(C(C)=O)c1C	14	56*	59	0	46*	5	12
COc1ccccc1/C=C/C(=O)c1ccc(Cl)cc1	4	-10	113	-1	.	.	.
COc1ccc(C)cc1-n1nnnc1SCn1nnc2ccccc2c1=O	25	54*	59	0	44*	7	16
CCOC(=O)c1oc2ccc(S(=O)(=O)n3nc(-c4ccc(OC)cc4)cc3N)cc2c1C	-5	15	87	1	.	.	.
CCOc1ccc(-c2nnc(-c3cccs3)o2)cc1	31	79*	39	0	34	-3	-88
CCc1ccc(NC(=O)c2ccc(C3SCC(=O)N3CCc3ccccc3)cc2)cc1 (stereo not given)	-3	46*	65	-1	48*	15*	-2
SMILES	STAT1 blocker	STAT3 inh-1	STAT3 act	PERK inh	STAT3 inh-2	NFkB inh STAT3ct	STAT1 inh 2
CCOC(=O)Cc1csc(SCC(=O)c2c(N)n(CC(C)C)c(=O)n(C)c2=O)n1	15	64*	51	1	52*	13	15
Cc1ccn2cc(C(=O)Nc3ccc4c(c3)OCCO4)nc2c1	-54	44*	65	0	5	-21	-83
COc1cc(/C=N/Nc2snc(SC)c2C#N)cc(OC)c1OC	8	59*	51	-1	41	4	-7
Cc1ccc(N=C2NC(=O)/C(=C/c3cn(C)c4ccccc34)S2)cc1C	-1	41	66	0	.	.	.
COc1ccc(C2CC(=O)c3c([nH]c(C(=O)OC(C)C)c3C)C2)cc1OC (stereo not given)	-1	-1	104	0	.	.	.
Cc1ccc(S(=O)(=O)NNC(=O)c2cccc(O)c2)cc1	-4	5	98	1	.	.	.
Oc1ccc(Br)cc1-c1cc(-c2ccc(Cl)cc2)n[nH]1	2	-33	132	1	.	.	.
O=C(OCc1nc2ccccc2s1)c1ccccc1O	-15	-6	111	1	.	.	.
COc1ccc(NC(=O)c2c(Nc3ccccc3)sc(C(=O)c3ccc(F)cc3)c2N)cc1	24	61*	50	0	37	35*	43*
Cc1cc(C(=O)Cn2nnc3ccccc3c2=O)c(C)n1Cc1cccs1	19	46*	66	0	-1	-24	-98
COC(=O)c1ccc(NC(=O)CCN2CCN(CCC(=O)Nc3ccc(C(=O)OC)cc3)CC2)cc1	0	49*	61	0	38	8	4
O=C1c2ccccc2C(=O)N1OCc1cccc(Cl)c1	-1	16	91	0	.	.	.
CC(C)CN1C(=O)c2ccc(C(=O)Nc3ccncc3)cc2C1=O	14	49*	63	0	57*	6	8
Cc1cc(NC(=O)c2ccc3c(c2)OCCO3)no1	9	74*	41	0	41	6	-11
Cc1ccsc1/C=N/Nc1nc(=O)[nH]nc1C	30	53*	58	1	18	-10	-8
COc1ccc(-c2[nH]ncc2CN(C)CC2CCCCO2)cc1F (stereo not given)	2	-1	102	0	.	.	.
O=C(O)c1cccc(-c2nnn(Cc3ccccc3Cl)n2)c1	44*	70*	44	2	61*	37*	40*
O=C(CSc1nnc(Cn2nnc3ccccc32)o1)N(Cc1ccc(F)cc1)c1ccccc1	20	76*	37	0	72*	24*	19*
CN(C)c1nc(OCCNC(=O)Nc2ccc(Cl)cc2)nc(N(C)C)n1	8	19	89	0	.	.	.
COc1ccccc1NC(=O)C(=O)/C=C(\O)c1ccccc1	.	.	.	1	.	.	.
CC1=CC(=C(C#N)C#N)C=C(C)N1Cc1ccccc1	9	13	93	1	.	.	.
Cc1sc(NC(=S)NC(=O)c2ccco2)c(C(N)=O)c1C	-8	0	102	0	.	.	.
CCCSc1nc(-c2ccccc2)cc(C(F)(F)F)c1C#N	4	17	95	0	.	.	.
